Most compounds without a hit are left out; they make up all but 2.1% or so of the library.
Ba/F3 V617F tox: lowers viability of Ba/F3 cells expressing EpoR and JAK2V617F; ATP luminescence; AID 1446; 220,000 compounds, 1.1% hits; inhibition, % at 5.6 µM;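 active = inhibition above the campaign mean plus 3 SD over all tested compounds, cut at about 24% in these data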;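 note: cytokine-independent growth of Ba/F3 cells driven by EpoR plus mutant JAK2; 0% = DMSO-treated cells and 100% = JAK inhibitor I control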
MT stabilize HCS: microtubule stabilization, imaging screen; HeLa tubulin immunostaining HCS, 24 h; share of cells brighter than vehicle mean+2SD; % tubulin-high responders, % at 10 µM; 200,000 compounds, 0.83% hits;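 active = plate Z-score above 3 for both tubulin-high and condensed-nucleus cell shares, with cell loss under 80%, at 10 µM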;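 note: anti alpha tubulin signal scored within the nucleus-defined area of each cell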
IEC-6 tox: kills IEC-6 intestinal cells in KLF5 counter-screen | IEC-6 cytotoxicity, luminescence viability | AID 1825 | 290,000 compounds, 0.78% hits | inhibition, % at 5 µM;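 note: 0% = plate median of test compound wells and 100% = cytotoxic reference compound wells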
BaF3 parental: counter-screen for JAK2V617F inhibitors: parental Ba/F3 viability inhibitors | CellTiter-Glo ATP luminescence | inhibition, % at 5.6 µM | 220,000 compounds, 1.1% hits;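 active = inhibition above a per-campaign cutoff, the mean inhibition of all tested compounds plus 3 SD, cut at about 27% in these data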;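 note: 0% = DMSO wells and 100% = JAK Inhibitor I control wells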
bCat nuc transl: modulators of beta-catenin nuclear translocation. HeLa beta-catenin nuclear translocation, immunofluorescence imaging. nuclear translocation activity, % at 5 µM. 190,000 compounds, 0.3% hits;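 active = nuclear translocation activity above 50% at 5 µM, with a well cell count of 50 or more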;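 note: per-cell ratio of nuclear to cytoplasmic median beta-catenin stain intensity; plate controls were DMSO negative control for no effect and GSK-3 inhibitor IX positive control for full effect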
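Signal – beta-catenin immunofluorescence imaging with DAPI · Test system – human HeLa cell line · Dosing – 5 µM primary single dose, 0.1% DMSO, 0.02–20 µM confirmation series · Measure – % activation, nuclear-to-cytoplasmic median beta-catenin signal ratio per cell · Incubation – 24 h compound exposure at 37°C, 5% CO2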
KLF5 inh: kruppel-like factor 5 inhibition; AID 1700; inhibition, % at 5 µM; DLD-1 KLF5 promoter-luciferase reporter, luminescence; 290,000 compounds, 0.23% hits;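 active = inhibition above a per-plate limit of that plate's mean compound inhibition plus 3 SD, cut at about 60% in these data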;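 note: 0% = DMSO wells and 100% = LY294002 at 200 µM; higher means less KLF5 promoter-driven luciferase light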
IEC-6 cytotox cf: confirmation of cytotoxic compounds in rat IEC-6 intestinal epithelial cells; shares compounds with IEC-6 tox; IEC-6 rat intestinal epithelial viability, luminescence; inhibition, % at 5 µM; 1,900 compounds, 63% hits;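 note: 0% = vehicle and 100% = reference cytotoxic drug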
* marks the source's active call; other numbers are inactive results; nt = no result given. Cut-off read from the data, not from the text of the source, unless noted: active = inhibition above about 22%; inactive = the rest.

SMILES	Ba/F3 V617F tox	MT stabilize HCS	IEC-6 tox	BaF3 parental	bCat nuc transl	KLF5 inh	IEC-6 cytotox cf
CSc1nnc2c3ccccc3n(CCc3ccccc3)c2n1	-1	2	46*	2	-8	-39	42*
O=C(N=Nc1c(O)[nH]c2ccc(Br)cc12)c1ccccc1-n1cccc1	77*	10	55*	77*	154*	42	54*
O=C(Nc1ccc2oc(-c3ccncc3)nc2c1)c1ccccc1	-3	5	-2	0	2	-32	nt
O=C(NCc1ccccc1Cl)C(=O)c1c[nH]c2ccccc12	2	3	-2	12	0	-46	nt
S=C(Nc1ccccc1)Nc1nccs1	2	nt	42*	0	0	-115	8
O=C(Nc1cccc(C(F)(F)F)c1)C(=O)N1CCCCC1	1	2	-4	4	-2	-52	nt
O=C(CCn1c(=O)oc2ccccc21)N1CCN(c2ccccc2Cl)CC1	13	44*	23*	16	0	32	40*
COc1ccc(NC(=O)c2ccc(S(=O)(=O)C(F)F)cc2)c(OC)c1	-2	3	-5	1	0	7	nt
O=C(Nc1ccc(N2CCCC2)cc1)c1cc(Cl)ccc1Cl	nt	nt	56*	nt	nt	-28	27*
CCN1CCN(c2ncc3c(n2)CC(c2cc(OC)c(OC)c(OC)c2)CC3=O)CC1 (configuration not stated)	81*	32*	65*	82*	141*	53	57*
Cc1c(C(=O)C(=O)N2CCN(C)CC2)c2ccccc2n1C	1	2	0	0	-5	-6	nt
COc1cc(C(=O)NC2CCCc3ccccc32)cc(OC)c1OC (configuration not stated)	nt	nt	-2	nt	nt	-3	nt
Cc1ccc(OCCn2cc(C(=S)N3CCCC3)c3ccccc32)cc1C	3	4	70*	3	-2	24	44*
Cc1ccc2c(CNCc3ccccc3)cc(=O)oc2c1	nt	nt	28*	nt	nt	40	29*
O=C(N/C(=C\c1cccc([N+](=O)[O-])c1)C(=O)N1CCCCC1)c1cccs1	0	4	-2	3	0	-7	nt
CCc1cc(C(=O)N/N=C/c2ccc(OC)cc2)c2ccccc2n1	nt	nt	30*	nt	nt	49	17
FC(F)(F)c1cccc(Cc2noc(CN(Cc3ccccn3)CC3CCCO3)n2)c1 (configuration not stated)	1	nt	-2	0	0	-19	nt
CCC(=O)Nc1cccc(-c2ccc(N3CCC(C)CC3)nn2)c1	nt	nt	10	nt	nt	50	nt
COc1ccc(NC(=O)Cn2nnc(-c3ccccc3NS(=O)(=O)c3ccccc3)n2)cc1	0	5	-12	6	-1	-5	nt
COc1nn(-c2ccccc2)c(=O)c(Cl)c1Cl	nt	nt	100*	nt	nt	-7	23*
O=C(CN1CCN(C(=O)c2ccco2)CC1)Nc1cccc([N+](=O)[O-])c1	-3	3	-4	0	0	-16	nt
O=C(Cn1ncc(Cl)c(Cl)c1=O)N1CCc2ccccc21	6	2	41*	-7	-2	4	21
CCc1cc2c(=O)[nH]c(N3CCCC3)nc2s1	-4	2	-3	-3	1	-31	nt
CCOc1ccc2c(c1)C(C)=CC(C)(C)N2C(=O)Nc1ccccc1F	-3	2	2	4	-8	-5	nt
O=C(Nc1ccccc1)c1ccc(CN2CCc3ccccc3C2)cc1	3	4	3	-1	1	-19	nt
SMILES	Ba/F3 V617F tox	MT stabilize HCS	IEC-6 tox	BaF3 parental	bCat nuc transl	KLF5 inh	IEC-6 cytotox cf
CCCCCCCn1ccc(=N)cc1	97*	2	23*	77*	0	25	32*
COc1cccc(-c2cc3nc(-c4ccccc4)cc(=O)n3[nH]2)c1	nt	nt	78*	nt	nt	22	53*
COc1ccc2ncc(OC(C)=O)cc2c1	0	4	-2	5	nt	-31	nt
CCOc1ccc(S(=O)(=O)N2CCOCC2)cc1[N+](=O)[O-]	3	2	-3	3	-2	7	nt
COC(=O)Nc1nc(-c2ccccc2)c(C(=O)c2ccccc2)s1	80*	12	84*	78*	162*	53	56*
Cc1ccc(C(=O)N/C(=C\c2cccs2)C(=O)NCC2CCCO2)cc1C (configuration not stated)	0	3	2	2	nt	-19	nt
CCCCNC(=O)C1Cc2cc(S(=O)(=O)N3CCCCC3)ccc2N1C(C)=O (configuration not stated)	nt	nt	0	nt	nt	4	nt
S=C(Nc1ccc(Cl)cc1)N1CCCCC1	5	2	2	12	0	-8	nt
O=C(CSc1nnnn1C1CC2CCC1C2)Nc1ccnc2ccccc12 (configuration not stated)	68*	7	36*	63*	3	21	16
CCN1CCc2c(sc(NC(=O)c3ccc4ccccc4c3)c2C(N)=O)C1	nt	nt	45*	nt	nt	-22	8
CCOc1ccccc1NC(=O)CCNC(=O)Cn1ccc2ccccc2c1=O	nt	nt	6	nt	nt	-17	nt
COc1ccc(-c2cc(C)no2)cc1S(=O)(=O)N(C)c1ccc(C)cc1	nt	nt	28*	nt	nt	23	25*
O=C(c1cc(-c2ccccc2Cl)nc2ccc(Br)cc12)N1CCN(c2ccccn2)CC1	nt	nt	46*	nt	nt	10	6
CC(=O)/C(C#N)=C1\NC(=O)C(Cc2ccc(C)c(Cl)c2)S1 (configuration not stated)	2	nt	72*	4	4	21	48*
Cc1cc(NC(=O)CSc2nc3ccccc3c(=O)n2C2CCCC2)no1	13	15	63*	8	nt	31	56*
COc1ccc2[nH]c(-c3cccc(F)c3)cc(=O)c2c1	76*	13	75*	74*	nt	60	60*
COc1ccc(NC(=O)Cc2ccc(-c3ccccc3)cc2)cn1	4	26*	40*	14	96*	-14	22
CCOC(=O)c1c(C)c(C(=O)Nc2ccc3c(c2)OCO3)c(C)n1C	-4	3	-2	8	0	-26	nt
CCc1cn([C@H]2C[C@H](O)[C@@H](CO)O2)c(=O)[nH]c1=O	4	1	2	6	-5	-4	nt
O=C(c1cc([N+](=O)[O-])ccc1N1CCOCC1)N1CCCCC1	4	2	8	12	-5	-12	nt
CCOC(=O)Nc1cc(=O)c2ccccc2o1	69*	22	44*	60*	30	35	23*
Cc1cccc(Cc2cnc(NC(=O)c3ccc(C)o3)s2)c1	71*	2	59*	76*	0	-99	39*
C/C(=N\NC(=O)c1cc(C)nc2ccccc12)c1ccncc1	nt	nt	42*	nt	nt	38	-4
Oc1ccc(N=Nc2ccc3c(c2)OCCO3)c(O)c1	1	nt	1	0	-2	-22	nt

Screens (PubChem BioAssay)
